The values that follow come from ChEMBL document CHEMBL4513216, “Probing the Open Global Health Chemical Diversity Library for Multistage-Active Starting Points for Next-Generation Antimalarials” (ACS Infect Dis, 2020).

This series is described as follows: Toxicity liver stage against HepG2, at 10uM. In kind it is cell-based. Also noted: test concentration 10 uM, cell line HepG2-A16-CD81EGFP. Conditions: human, HepG2-A16-CD81EGFP cells; read-out: INHIBITION
A digest of the protocol:
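Uninfected HepG2-A16-CD81EGFP cells, 3 × 10^3 per well, 1536-well, plated on prespotted compound at 10 μM final, parasite-free screening media added to match infected plates; puromycin 10 μM positive, DMSO 0.5% negative; run in parallel with 48 h PbLuc assay at 37 °C, 5% CO2; viability by CellTiter-Glo luminescence, normalized to controls.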
Consider `Cc1cccc(NC(=O)CNC(=O)Cn2ncc(Cl)c(Cl)c2=O)c1C`, for which the cytotoxicity at 10 µM is 12.7%.

As to `COC(=O)c1cccc(C(=O)N2CCN(c3ccc(OC)cc3)CC2)n1`, the cytotoxicity at 10 µM was -7.12%.

On to `COC(=O)[C@H](CCSC)NC(=O)Cc1c(C)nn(-c2ccccc2)c1C`, for which the cytotoxicity at 10 µM is -1.65%.

Take `CC1(C)OCC2(CO1)CN(S(=O)(=O)c1ccc(Cl)s1)C2`: the cytotoxicity at 10 µM was -0.295%.

Take `N#Cc1ccc(S(=O)(=O)Nc2cnn(C3CCOCC3)c2)cc1`: the cytotoxicity at 10 µM is -11.3%.

In the case of `CN(Cc1cccs1)C1CCC[C@@H]2CN(C(=O)c3cccn3C)C[C@H]12` (stereo partly specified), the cytotoxicity at 10 µM turned out to be 22.6%.

Take `O=C(NCC1CC[C@@]2(CNCCOC2)O1)c1cnccn1` (stereo partly specified): the cytotoxicity at 10 µM is 9.44%.

On to `COCCNC(=O)[C@]12COC[C@H]1CN(c1cc(OC)ncn1)C2`, for which the cytotoxicity at 10 µM is 4.32%.

As to `CN1CCN(CC2CC2)C(=O)C12CCN(C(=O)c1cnccn1)CC2`, the cytotoxicity at 10 µM was determined as 7.95%.

For `Fc1cccc(N2CCc3ncnc(N4CCOCC4)c3CC2)c1`, the cytotoxicity at 10 µM is 9.49%.

For the molecule `CC(=O)c1cn(CCC(=O)N[C@H](C(=O)O)C(C)C)c2ccccc12`, the cytotoxicity at 10 µM came out at 8.86%.

Regarding `O=c1[nH]c2nc(N3CCSCC3)ncc2c(=O)n1-c1cccc(F)c1`, the cytotoxicity at 10 µM is -1.82%.

For the molecule `O=C(NCc1cccs1)C1CN(C(=O)c2cccs2)CC12CCOCC2` (stereo unspecified), the cytotoxicity at 10 µM was -11.5%.

As to `CCN1CC2(CC1=O)CN(C(=O)c1ccco1)CCN(C(=O)N(C)C)C2` (stereo unspecified), the cytotoxicity at 10 µM is -8.37%.

Regarding `CC1CCN(C(=O)C(C)n2cc(Br)cn2)CC1` (stereo unspecified), the cytotoxicity at 10 µM is 11.3%.

Regarding `COc1cccc(-c2cc(C(=O)N3N=C(C)CC3(O)C(F)F)[nH]n2)c1` (stereo unspecified), the cytotoxicity at 10 µM is 8.46%.

As for `Cc1nn(C)c(C)c1CN(C)CC1(O)CCCN(C)C1` (stereo unspecified), the cytotoxicity at 10 µM came to 6.5%.

Take `O=C(NCC1CC1)c1nnc2ccc(Cl)cc2n1`: the cytotoxicity at 10 µM worked out at 0.318%.

Turning to `Cc1cc(N2CCCC(c3nccnc3N(C)C)C2)ncn1` (stereo unspecified), the cytotoxicity at 10 µM was -1.77%.

For the molecule `Cc1csc2c(C3CCCN(C(=O)CCn4cncn4)C3)nc(C)n12` (stereo unspecified), the cytotoxicity at 10 µM turned out to be 7.96%.

Regarding `c1cc(-c2cnc(NC3CC3)nc2[C@@H]2CCCO2)ccn1`, the cytotoxicity at 10 µM amounted to 8.72%.

As for `Cc1cnc(-c2nc(O)c3c(n2)CN(C(=O)CC2CCCC2)CC3)cn1`, the cytotoxicity at 10 µM is -1.37%.

`Cc1ccc(CNCCN2CCOCC2)o1`: the cytotoxicity at 10 µM was -2.62%.

Consider `Cc1ccsc1C(=O)N1CCC2(CC(N(C)c3ccncn3)C2)C1` (stereo unspecified), for which the cytotoxicity at 10 µM was -5.75%.

`O=C(NC1CC1)c1cc(C(F)(F)F)cc(C(=O)NC2CC2)n1`: the cytotoxicity at 10 µM is 9.97%.

Consider `CC(NC(=O)N1CCC2(C1)OCCO2)c1cccc(Cl)c1` (stereo unspecified), for which the cytotoxicity at 10 µM was -6.88%.

Consider `COc1ccccc1CN(C)C(=O)C[S+]([O-])Cc1cc(C)on1` (stereo unspecified), for which the cytotoxicity at 10 µM worked out at 0.788%.

Take `CCc1ccc(C(C)NCc2nccn2Cc2ccccc2)o1` (stereo unspecified): the cytotoxicity at 10 µM was -1.2%.

Turning to `CN(Cc1cnn(C)c1)C(=O)CCC(=O)c1ccc2c(c1)OCCO2`, the cytotoxicity at 10 µM is -1.14%.

As to `Cc1nc(COc2ccc(OC(C)C(N)=O)cc2)oc1C` (stereo unspecified), the cytotoxicity at 10 µM was -1.65%.

As to `Cc1cc(C(=O)NC2CCN(c3ncccc3C#N)CC2)no1`, the cytotoxicity at 10 µM is -7.25%.

`Cc1ccc(C(=O)N(CCC#N)Cc2ccccn2)cc1C`: the cytotoxicity at 10 µM is 0.665%.

As to `Cc1ccc(C(=O)N2CCN(CCCSCC#N)CC2)cc1F`, the cytotoxicity at 10 µM is -145%.

In the case of `CCOC(=O)c1ccc(Nc2ccc(OC)c(N3CCCC3=O)c2)nc1`, the cytotoxicity at 10 µM amounted to 8.46%.

Consider `COCCOCCNC(=O)N1CCc2c(F)ccc(F)c2C1`, for which the cytotoxicity at 10 µM is -2.23%.

As to `Cc1cc(C)c2c(c1)C(NC(=O)CSCC(N)=O)CCO2` (stereo unspecified), the cytotoxicity at 10 µM is -6.94%.

For the molecule `CCC(NC(=O)CS(=O)(=O)C1CCCC1)c1cc(F)ccc1F` (stereo unspecified), the cytotoxicity at 10 µM came out at 0.217%.

Turning to `CCc1nc(CC(=O)N2CCC(C(=O)N3CCCCC3)CC2)cs1`, the cytotoxicity at 10 µM came out at 4.92%.

Take `C[S+]([O-])c1nncn1CCCc1ccc(Cl)cc1` (stereo unspecified): the cytotoxicity at 10 µM was -8.64%.

As for `O=C(NCC1(Sc2ccccc2)CC1)c1cc[nH]n1`, the cytotoxicity at 10 µM is -5.96%.

With `O=C(NCC(CO)Cc1ccc(Cl)cc1)c1ccncc1Cl` (stereo unspecified), the cytotoxicity at 10 µM stood at 5.21%.

As for `CCOC1CCCN(C(=O)Nc2cnn(CC(F)F)c2)C1` (stereo unspecified), the cytotoxicity at 10 µM is -1.84%.

As for `COCCn1ccc(NCc2cc3cc(F)ccc3o2)n1`, the cytotoxicity at 10 µM is -8.78%.

For `CCC(C)C(=O)NCCc1nc(C(F)(F)F)cs1` (stereo unspecified), the cytotoxicity at 10 µM turned out to be 2.08%.

For `CC(C)NC(=O)COc1nc(C(C)C)no1`, the cytotoxicity at 10 µM was -3.34%.

In the case of `Cc1ccccc1S(=O)(=O)NC(=O)CSc1ccc2c(c1)OCCO2`, the cytotoxicity at 10 µM is -1.85%.

In the case of `COc1cc(NC(=O)c2cc(C)sc2C)c(C(=O)N(C)C)cc1OC`, the cytotoxicity at 10 µM was -10.6%.

Consider `Cc1ccc(OCCC(=O)NC2CCc3nc(C)cn3C2)cc1` (stereo unspecified), for which the cytotoxicity at 10 µM is -5.59%.

`COCCN(C)C(=O)c1ccc(OC)cc1O`: the cytotoxicity at 10 µM is -3.19%.

For the molecule `CC1CC2(CCN(C(=O)c3c[nH]cn3)CC2)c2ccccc21` (stereo unspecified), the cytotoxicity at 10 µM turned out to be 2.44%.

Regarding `Cn1cc2c(n1)C(COCC1CC1)CN(Cc1ccsc1)C2` (stereo unspecified), the cytotoxicity at 10 µM was -76.1%.

On to `O=C(c1ccncc1F)N1CCc2ncnc(N3CCOCC3)c2CC1`, for which the cytotoxicity at 10 µM was -75%.

Take `Cc1ccc(S(=O)(=O)N2CCC3(CC(C(=O)NC4CCC4)=NO3)C2)cc1` (stereo unspecified): the cytotoxicity at 10 µM is -1.77%.

Consider `Cc1ccc(=O)n(CC(=O)N(C)Cc2csc(-c3cccs3)n2)n1`, for which the cytotoxicity at 10 µM was found to be 6.23%.

Regarding `Nc1ncc(CN2CCC(CCC(=O)NC3CC3)CC2)cn1`, the cytotoxicity at 10 µM stood at 11.7%.

Regarding `NC(=O)c1cn2cc(-c3ccccc3Cl)n(CC3CC3)c(=O)c2n1`, the cytotoxicity at 10 µM is -1.35%.

For `CC(=O)N[C@@H]1CN(Cc2ccccc2-n2nc(C)cc2C)C[C@H]1C(C)C`, the cytotoxicity at 10 µM is 4.01%.

With `Cn1cc(CN2CCOC(CCNC(=O)c3ccsc3)C2)cn1` (stereo unspecified), the cytotoxicity at 10 µM was 2.72%.

In the case of `COCCCC1CCCN(Cc2c(C)ccc3ncccc23)C1` (stereo unspecified), the cytotoxicity at 10 µM was -136%.

As for `CCCc1ccc(CN2CCN(C(=O)C(C)C)[C@@H]3CS(=O)(=O)C[C@@H]32)o1`, the cytotoxicity at 10 µM amounted to 5.39%.

Consider `O=C1NCCN(C(=O)CCN2CCCO2)C1c1cccc(F)c1` (stereo unspecified), for which the cytotoxicity at 10 µM was 5.47%.

With `COc1ccc(Cc2ncc3c(n2)CN(C(=O)CN(C)C)C3)cc1`, the cytotoxicity at 10 µM was -1.28%.

For the molecule `CCc1nccc(CN2CCCC(CNC(=O)c3occc3C)C2)n1` (stereo unspecified), the cytotoxicity at 10 µM amounted to 2.28%.

On to `COc1ccc(OC2CCN(C(=O)CCc3n[nH]c(N)n3)CC2)cc1`, for which the cytotoxicity at 10 µM is 1.43%.

Consider `O=C(NCCc1cc(=O)[nH]cn1)c1[nH]nc2c1CCCC2`, for which the cytotoxicity at 10 µM was found to be 2.22%.

In the case of `CCN(Cc1ccncc1)Cc1cn(-c2ccccc2)nn1`, the cytotoxicity at 10 µM is -49.8%.

In the case of `CCn1ccnc1CN1CCC(Oc2cccc(F)c2)(C(=O)O)CC1`, the cytotoxicity at 10 µM came out at 3.67%.

In the case of `COCc1cn(C2CCN(Cc3ccc(Cl)s3)CC2)nn1`, the cytotoxicity at 10 µM is 5.43%.

For `CCC1(CO)CCCN(c2ncccc2C#N)C1` (stereo unspecified), the cytotoxicity at 10 µM is -9.06%.

Turning to `CCc1cc(NC2CCN(S(C)(=O)=O)CC2)n2nc(C)c(C)c2n1`, the cytotoxicity at 10 µM was -12.2%.

For the molecule `Cc1cc(=O)[nH]c(NCCNC(=O)C(c2ccc(F)cc2)N(C)C)n1` (stereo unspecified), the cytotoxicity at 10 µM was -29.5%.

As for `CCc1ccc(S(=O)(=O)Nc2ccc(F)cc2C(=O)O)s1`, the cytotoxicity at 10 µM was found to be 3.69%.

Regarding `CN(Cc1noc(C2CC2)n1)C1CCN(Cc2ccccc2C#N)C1` (stereo unspecified), the cytotoxicity at 10 µM is -7.8%.

On to `CC(O)CN1CCN(Cc2csc(-c3cnn(C)c3)n2)CC1` (stereo unspecified), for which the cytotoxicity at 10 µM is -4.1%.

Consider `c1cnnc(N2CCCC(NCc3ccc(-n4cncn4)cc3)C2)c1` (stereo unspecified), for which the cytotoxicity at 10 µM was -3.14%.

Consider `CC(C)(CNC(=O)NCCOc1cccc(F)c1)C(N)=O`, for which the cytotoxicity at 10 µM was -8.93%.

Regarding `Cc1noc(C(C)C)c1C(=O)NCC(c1cccc(F)c1)N(C)C` (stereo unspecified), the cytotoxicity at 10 µM was -7.46%.

As to `Cc1ccc(N2CCCC(NCc3ccsc3)C2)nn1` (stereo unspecified), the cytotoxicity at 10 µM is -7.42%.

For the molecule `N#Cc1cccnc1OC1CCNCC1`, the cytotoxicity at 10 µM is -8.99%.

For `O=C(NCC1CCC2(CCNCC2)CO1)c1ccno1` (stereo unspecified), the cytotoxicity at 10 µM came to 12.5%.

Turning to `CCOCC1CN(C(=O)c2ccnnc2)Cc2cnn(CC)c21` (stereo unspecified), the cytotoxicity at 10 µM is -77.8%.

As for `CNC(=O)c1cc(C2CCCNC2)n[nH]1` (stereo unspecified), the cytotoxicity at 10 µM was determined as 9.03%.

Consider `Cc1cc(C)nc(C2CCCNC2)n1` (stereo unspecified), for which the cytotoxicity at 10 µM amounted to 9.85%.

On to `C1CCN(CCOC2CCNC2)CC1` (stereo unspecified), for which the cytotoxicity at 10 µM worked out at 6.32%.

`Cc1cccc(S(=O)(=O)N2CC[C@H]3[C@H]2CCN3c2ncccn2)c1`: the cytotoxicity at 10 µM is 0.995%.

Take `O=C([C@H]1C[C@H]2OCC[C@H]2N(Cc2ccccn2)C1)N1CCCCO1`: the cytotoxicity at 10 µM is -73.3%.

On to `Cc1cnc(N2CC[C@@H]3O[C@H](COCc4ccccn4)CC[C@@H]32)nc1`, for which the cytotoxicity at 10 µM was -76.3%.

Turning to `O=C1[C@H]2CN(CC3CCOCC3)C[C@H]2CN1c1ccsc1`, the cytotoxicity at 10 µM amounted to 8.52%.

Take `COCC(=O)N1CCCC2(COCCN(CCN(C)C)C2)C1` (stereo unspecified): the cytotoxicity at 10 µM stood at 8.76%.

With `O=C(C1CCCO1)N1CCC2(CC1)COCCN(Cc1ccncc1)C2` (stereo unspecified), the cytotoxicity at 10 µM was -81.1%.

As for `CN(C)CCO[C@@H]1CC[C@H]2[C@H]1OCCN2C(=O)CCc1ccccc1`, the cytotoxicity at 10 µM was -6.69%.

Take `c1cnc(N2CCC3(CCN(CC4CCOCC4)CC3)C2)nc1`: the cytotoxicity at 10 µM was 1.29%.

With `O=C([C@H]1C[C@@H]2[C@@H](C1)OCCN2CC1CC1)N1CCCC1`, the cytotoxicity at 10 µM is -2.2%.

As for `CC(C)N1[C@H](Cn2cncn2)C[C@@H]2CNCC[C@@H]21`, the cytotoxicity at 10 µM was 1.9%.

Turning to `CCN1CC2(CC1=O)CN(Cc1ccco1)CCN(C(=O)N(C)C)C2` (stereo unspecified), the cytotoxicity at 10 µM is -6.05%.

Take `Cc1ccccc1CNC(=O)N1C[C@@H]2C[C@H](C(=O)N(C)C)[C@H](C1)O2`: the cytotoxicity at 10 µM amounted to 5.44%.
